Experimental data reported in ChEMBL document CHEMBL4196188, “GEX1A, a Polyketide from Streptomyces chromofuscus, Corrects the Cellular Defects Associated with Niemann-Pick Type C1 in Human Fibroblasts” (J Nat Prod, 2018).
Calls of active or inactive are those of the source. The rule behind the calls is not given here.

How the values were obtained:
[1] = target: Splicing factor 3B subunit 1 (Homo sapiens) (UniProt O75533); assay: Binding affinity to SAP155 in human GM18407 cells harboring NPC1 R404Q/M1142T mutant assessed as restoration of cholesterol trafficking at 0.001 to 5 uM after 48 hrs by filipin-staining based fluorescence microscopic analysis; type: cell-based
[2] = target: Splicing factor 3B subunit 1 (Homo sapiens) (UniProt O75533); assay: Binding affinity to SAP155 in human GM18453 cells harboring NPC1 mutant assessed as restoration of cholesterol trafficking at 50 nM after 48 hrs by filipin-staining based fluorescence microscopic analysis; type: cell-based
Summary of the method: (§1)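 GM18453 NPC1-mutant fibroblasts were exposed for 48 h to 1 nM–5 μM compound, with DMSO vehicle and SAHA (5 μM) positive control. Cells were fixed, stained with filipin for unesterified cholesterol, and imaged by automated fluorescence microscopy. Filipin area sum per cell count was taken from four images per condition across four independent replicates.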

[3] = Aqueous solubility of the compound in pH 7.4 buffer; type: physicochemical
[4] = target: Splicing factor 3B subunit 1 (Homo sapiens) (UniProt O75533); assay: Binding affinity to SAP155 in human GM18453 cells harboring NPC1 mutant assessed as increase in 120 kDa NPC1 protein expression at 50 nM pretreated for 48 hrs followed by PNGaseF addition and measured after overnight incubation by Western blot analysis; type: cell-based
Summary of the method: (§2)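 After 48 h exposure of GM18453 fibroblasts to 50 nM compound (controls SAHA 5 μM, DMSO 0.1%), 25 μg lysate with SDS, DTT and Tris-HCl pH 8 was digested with PNGase F (1000 U) about 18 h at 37°C. Samples were immunoblotted with rabbit anti-NPC1, and isoforms were quantified by densitometry over four independent experiments.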

[5] = Protein binding in human plasma; type: ADME, cell-free
[6] = target: Splicing factor 3B subunit 1 (Homo sapiens) (UniProt O75533); assay: Binding affinity to SAP155 in human GM18453 cells harboring NPC1 mutant assessed as increase in 250 kDa NPC1 protein expression at 50 nM pretreated for 48 hrs followed by endoglycosidase H addition and measured after overnight incubation by Western blot analysis; type: cell-based
Summary of the method: (§3)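 GM18453 fibroblasts were exposed 48 h to 50 nM compound, SAHA 5 μM or DMSO 0.1%. 25 μg lysate was denatured 10 min at 65°C, digested with Endo H (1000 U) about 18 h at 37°C, then run on SDS-PAGE. Blots were probed with rabbit anti-NPC1. Isoforms were quantified by densitometry against DMSO control across four independent experiments.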

[7] = Cytotoxicity against human GM18453 cells harboring NPC1 mutant assessed as effect on nuclei shape at 5 uM; type: cell-based; summary of the method: as §1
[8] = target: Splicing factor 3B subunit 1 (Homo sapiens) (UniProt O75533); assay: Binding affinity to SAP155 in human GM18453 cells harboring NPC1 mutant assessed as increase in 100 kDa NPC1 protein expression at 50 nM measured after 48 hrs by Western blot analysis; type: cell-based
Summary of the method: (§4)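 GM18453 fibroblasts were treated 48 h at 37°C, 5% CO2 with 50 nM compound, SAHA 5 μM or DMSO 0.1% v/v, then lysed in RIPA with protease inhibitors. 25–50 μg protein was run on 4–20% SDS-PAGE, blotted to PVDF and probed with rabbit polyclonal C-terminal anti-NPC1 (1:1000, overnight, 4°C). Detection used HRP anti-rabbit and ECL film.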

[9] = target: Splicing factor 3B subunit 1 (Homo sapiens) (UniProt O75533); assay: Binding affinity to SAP155 in human GM18453 cells harboring NPC1 mutant assessed as increase in 100 kDa NPC1 protein expression at 50 nM pretreated for 48 hrs followed by endoglycosidase H addition and measured after overnight incubation by Western blot analysis relative to control; type: cell-based; summary of the method: as §3
[10] = target: Splicing factor 3B subunit 1 (Homo sapiens) (UniProt O75533); assay: Binding affinity to SAP155 in human GM18453 cells harboring NPC1 mutant assessed as increase in 120 kDa NPC1 protein expression at 50 nM measured after 48 hrs by Western blot analysis; type: cell-based; summary of the method: as §4
[11] = Cytotoxicity against human GM18453 cells harboring NPC1 mutant assessed as effect on cell shape at 5 uM; type: cell-based; summary of the method: as §1
[12] = Permeability in human Caco2 cells; type: ADME, cell-based; settings: caco-2
[13] = target: Splicing factor 3B subunit 1 (Homo sapiens) (UniProt O75533); assay: Binding affinity to SAP155 in human GM18453 cells harboring NPC1 mutant assessed as increase in 180 kDa NPC1 protein expression at 50 nM pretreated for 48 hrs followed by endoglycosidase H addition and measured after overnight incubation by Western blot analysis; type: cell-based; summary of the method: as §3
[14] = Aqueous solubility of the compound in HBSS solution; type: physicochemical; settings: buffer
[15] = Stability in human liver microsomes; type: ADME, microsome
[16] = Protein binding in mouse plasma; type: ADME, cell-free
[17] = Mean residence time in ICR mouse at 2 mg/kg by LC-MS/MS analysis; type: ADME, organism-based; settings: in vivo
[18] = target: Splicing factor 3B subunit 1 (Homo sapiens) (UniProt O75533); assay: Binding affinity to SAP155 in human GM18453 cells harboring NPC1 mutant assessed as increase in 180 kDa NPC1 protein expression at 50 nM pretreated for 48 hrs followed by PNGaseF addition and measured after overnight incubation by Western blot analysis; type: cell-based; summary of the method: as §2
[19] = target: Splicing factor 3B subunit 1 (Homo sapiens) (UniProt O75533); assay: Binding affinity to SAP155 in human GM18453 cells harboring NPC1 mutant assessed as increase in 180 kDa NPC1 protein expression at 50 nM measured after 48 hrs by Western blot analysis; type: cell-based; summary of the method: as §4
[20] = Stability in mouse liver microsomes; type: ADME, microsome

Chain of Splicing factor 3B subunit 1 (Homo sapiens) (O75533 whole entry, canonical isoform): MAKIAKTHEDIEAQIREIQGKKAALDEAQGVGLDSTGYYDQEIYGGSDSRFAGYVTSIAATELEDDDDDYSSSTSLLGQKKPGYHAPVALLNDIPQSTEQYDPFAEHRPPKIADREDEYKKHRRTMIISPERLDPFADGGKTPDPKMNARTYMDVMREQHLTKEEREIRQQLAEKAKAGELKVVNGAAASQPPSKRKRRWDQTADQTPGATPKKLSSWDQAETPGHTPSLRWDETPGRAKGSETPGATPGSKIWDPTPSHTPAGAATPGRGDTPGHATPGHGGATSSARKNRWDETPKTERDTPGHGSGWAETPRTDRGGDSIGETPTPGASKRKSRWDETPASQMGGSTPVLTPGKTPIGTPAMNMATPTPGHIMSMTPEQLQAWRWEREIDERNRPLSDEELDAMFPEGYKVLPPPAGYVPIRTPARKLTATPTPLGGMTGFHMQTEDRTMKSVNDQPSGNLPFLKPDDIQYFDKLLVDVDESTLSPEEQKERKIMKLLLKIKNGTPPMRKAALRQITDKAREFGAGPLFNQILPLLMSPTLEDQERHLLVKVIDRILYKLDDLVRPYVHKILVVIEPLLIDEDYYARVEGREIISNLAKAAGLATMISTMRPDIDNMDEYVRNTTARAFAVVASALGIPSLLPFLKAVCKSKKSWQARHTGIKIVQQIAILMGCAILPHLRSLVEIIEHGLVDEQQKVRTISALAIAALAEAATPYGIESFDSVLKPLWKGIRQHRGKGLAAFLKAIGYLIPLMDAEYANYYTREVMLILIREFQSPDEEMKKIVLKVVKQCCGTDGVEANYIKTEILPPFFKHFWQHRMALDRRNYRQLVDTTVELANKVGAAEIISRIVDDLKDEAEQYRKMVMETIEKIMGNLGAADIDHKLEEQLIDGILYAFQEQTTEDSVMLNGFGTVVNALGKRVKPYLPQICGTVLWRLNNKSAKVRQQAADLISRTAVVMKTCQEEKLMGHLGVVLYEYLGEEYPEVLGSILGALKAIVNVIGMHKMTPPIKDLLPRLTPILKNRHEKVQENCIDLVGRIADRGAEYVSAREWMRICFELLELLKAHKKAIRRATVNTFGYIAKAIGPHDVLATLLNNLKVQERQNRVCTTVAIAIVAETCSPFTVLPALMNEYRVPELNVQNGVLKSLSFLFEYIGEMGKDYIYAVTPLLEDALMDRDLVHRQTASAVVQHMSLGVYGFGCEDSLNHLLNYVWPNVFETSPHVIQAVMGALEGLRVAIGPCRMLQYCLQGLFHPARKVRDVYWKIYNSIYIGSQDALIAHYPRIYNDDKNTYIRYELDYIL

COC(=O)C[C@H]1CC[C@H](C)[C@@H](/C(C)=C/C=C/[C@@H](C)C[C@@]2(C)O[C@@H]2[C@H](C)[C@@H](OC)C(C)=O)O1
Activity [1]: inactive | Activity [2]: Active

COC(=O)C[C@H]1CC[C@H](C)[C@@H](/C(C)=C/C=C/[C@@H](C)C[C@@]2(C)O[C@@H]2[C@H](C)[C@@H](OC)[C@@H](C)OC(C)=O)O1
Activity [1]: inactive | Activity [2]: Active

CO[C@H]([C@@H](C)[C@H]1O[C@]1(C)C[C@H](C)/C=C/C=C(\C)[C@H]1O[C@@H](CC(=O)O)CC[C@@H]1C)[C@@H](C)O
solubility [3]: Soluble | Activity [4]: Active | Activity [1]: inactive | PB [5]: Active | Activity [6]: inactive | Activity [7]: Toxic | Activity [8]: Active | fold change (FC) [9]: 1.5 | Activity [2]: Active | Activity [10]: Active | Activity [11]: Toxic | permeability [12]: Permeable | Activity [13]: inactive | solubility [14]: Soluble | Stability [15]: Stable | PB [16]: Active | MRT [17]: 4.53 h | Activity [18]: inactive | Activity [19]: Active | Stability [20]: Stable

COC(=O)C[C@H]1CC[C@H](C)[C@@H](/C(C)=C/C=C/[C@@H](C)C[C@@]2(C)O[C@@H]2[C@H](C)[C@@H](OC)[C@@H](C)O)O1
Activity [1]: inactive | Activity [2]: Active
